Compound activity deposited in PubChem by several laboratories.
TRPC6 activator = activators of mouse TRPC6 channel | Q61143 | HEK293-TRPC6 membrane potential dye fluorescence; hits give high values | B-score at 10 µM | 310,000 tested, 0.13% active | AID 2550;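 active = B-score of the integrated fluorescence ratio above library mean plus 3 SD, and starting fluorescence ratio within library mean plus 5 SD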;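 note: higher score means more depolarization so channel activation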
DSG3 Ab inh = inhibitors of pemphigus antibody binding to human desmoglein-3; P32926; DSG3-coupled beads, scFv-anti-DSG3-GFP binding, flow cytometry; hits give low values; binding (percent of control), % at 10 µM; 310,000 tested, 0.48% active; AID 588358;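 active = binding more than 3 SD below its plate's average and above zero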;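 note: hits lower antibody fragment binding to DSG3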
Target sequence (P32926 whole entry, looked up, the tested form may be a part): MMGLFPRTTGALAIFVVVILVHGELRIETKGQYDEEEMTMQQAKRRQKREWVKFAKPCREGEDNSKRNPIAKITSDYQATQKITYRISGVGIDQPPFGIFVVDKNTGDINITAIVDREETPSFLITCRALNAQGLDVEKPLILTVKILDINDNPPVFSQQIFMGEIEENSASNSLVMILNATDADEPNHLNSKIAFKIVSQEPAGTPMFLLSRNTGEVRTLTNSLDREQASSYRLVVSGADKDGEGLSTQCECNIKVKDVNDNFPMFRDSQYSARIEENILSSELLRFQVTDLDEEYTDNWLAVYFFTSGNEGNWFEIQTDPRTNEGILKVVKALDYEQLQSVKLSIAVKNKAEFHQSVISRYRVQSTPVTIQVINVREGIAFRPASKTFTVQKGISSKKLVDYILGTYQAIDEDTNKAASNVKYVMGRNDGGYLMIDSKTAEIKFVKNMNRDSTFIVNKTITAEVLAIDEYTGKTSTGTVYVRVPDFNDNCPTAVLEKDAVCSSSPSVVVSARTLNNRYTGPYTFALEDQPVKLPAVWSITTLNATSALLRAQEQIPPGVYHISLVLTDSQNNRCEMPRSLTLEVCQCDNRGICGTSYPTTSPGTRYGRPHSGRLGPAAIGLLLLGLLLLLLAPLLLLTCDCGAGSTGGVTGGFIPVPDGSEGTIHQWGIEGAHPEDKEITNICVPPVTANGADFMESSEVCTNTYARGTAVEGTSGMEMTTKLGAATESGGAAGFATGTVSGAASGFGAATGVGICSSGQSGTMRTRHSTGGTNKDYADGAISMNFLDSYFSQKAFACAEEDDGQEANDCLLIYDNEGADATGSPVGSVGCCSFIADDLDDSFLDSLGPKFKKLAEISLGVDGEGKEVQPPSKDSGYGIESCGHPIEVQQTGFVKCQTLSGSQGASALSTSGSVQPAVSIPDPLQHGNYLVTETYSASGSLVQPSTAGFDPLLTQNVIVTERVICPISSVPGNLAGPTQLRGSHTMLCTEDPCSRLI
TRPC4 agonist = TRPC4 (mouse) channel activation; Q9QUQ5; HEK293 TRPC4beta/mu-opioid, Fluo4 calcium fluorescence; hits give high values; B-score at 10 µM; 310,000 tested, 0.49% active; AID 2237;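 active = B-score above 5 SD of library B-scores, and initial fluorescence ratio not above library mean plus 5 SD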;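 note: positive B-score marks a calcium rise read as TRPC4 activation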
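Technique: kinetic Fluo4 calcium fluorescence; Test system: TRPC4beta and mu-opioid receptor HEK293 stable cells; Measure: B-scored integrated calcium fluorescence ratio; Benchmarks: low control buffer alone, high control maximal DAMGO; Schedule: 45 min room-temperature Fluo4 loading, 110 s read.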
TRPC4 PAM = allosterically enhances the mouse TRPC4 cation channel; HEK293 TRPC4beta/mu-opioid, DAMGO EC20, Fluo-4 Ca2+ flux; hits give high values; B-score at 10 µM; 310,000 tested, 0.42% active; AID 2227;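 active = B-score of calcium response area above 5 SD of library B-scores, with initial fluorescence ratio within 5 SD of library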;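 note: B-score of integrated fluorescence ratio over time as area under calcium response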
TRPC6 inh = inhibitors of mouse TRPC6 channel | HEK293-TRPC6, membrane potential dye, ACh-evoked depolarization; hits give low values | B-score at 10 µM | 310,000 tested, 1.1% active | AID 2553;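 active = B-score under library mean minus 3 SD, initial fluorescence not abnormally high, positive integrated signal ratio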;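 note: B-score derived from integrated fluorescence ratio over the kinetic read; more negative B-score means stronger inhibition of depolarization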
TRPC4 block = inhibitors of mouse TRPC4 channel | HEK293 TRPC4beta/mu-opioid, DAMGO-evoked Fluo4 calcium flux; hits give low values | Q9QUQ5 | 300,000 tested, 0.39% active | B-score at 10 µM;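 active = B-score over 3 SD under the library average, no early fluorescence shift, positive overall ratio signal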
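Assay system: TRPC4beta/mu-opioid receptor HEK293 cell line; compound dosing: single concentration per test compound; detection: Fluo4 Ca2+ flux fluorescence; evaluation: per-well B score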
TRPC4 sel inh 2 = second check of whether TRPC6 inhibitors also affect mouse TRPC4; shares compounds with TRPC6 inh; HEK293 TRPC4/MOR, membrane potential dye fluorescence; channel activated by saturating DAMGO dose; inhibition, % at 10 µM; 920 tested, 42% active; AID 2776;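 active = compounds whose fluorescence signal differed from control wells by over 3 SD, either direction, in both duplicate plates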
TRPC4 spec = mouse TRPC4 off-target activity of TRPC6 inhibitors | shares compounds with TRPC6 inh | HEK293 TRPC4/mu-opioid, membrane potential fluorescence | activity change, negative = inhibition, % at 10 µM | 920 tested, 61% active | AID 2777;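 active = rise or fall in signal beyond 3 SD of buffer-only wells in both replicate plates, either sign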;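 note: integrated kinetic ratio of fluorescence range over baseline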
HEK293 MPD ctr 2-1 = second check of TRPC6 inhibitor effects in parental HEK293 cells | shares compounds with TRPC6 inh | signal change vs control, % at 10 µM | parental HEK293 membrane potential dye fluorescence; maximal acetylcholine challenge after compound addition | 920 tested, 31% active;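 active = membrane potential signal moving either way by over 3 SD of the maximum-effect control, in both duplicate plates, meaning non-specific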
HEK293 MPD ctr-1 = checks TRPC6 inhibitor effects in parental HEK293 cells; membrane potential signal change, % at 10 µM; 920 tested, 60% active; parental HEK293 membrane potential dye fluorescence; shares compounds with TRPC6 inh;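 active = membrane potential signal shifting up or down by more than 3 SD of buffer-only wells, on both duplicate plates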
HEK293 MPD ctr-2 = parental HEK293 nonspecific activity of TRPC6 modulators; membrane potential dye fluorescence; membrane potential signal change, % at 10 µM; shares compounds with TRPC6 inh; 2,400 tested, 51% active;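 active = membrane potential signal moves up or down beyond 5 SD from buffer-only wells, on both duplicate plates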
HEK293 MPD ctr 2-2 = parental HEK293 nonspecific activity of TRPC6 modulators, second screen | shares compounds with TRPC6 inh | membrane potential dye fluorescence; after compound, maximal acetylcholine stimulation | inhibition, % at 10 µM | 2,400 tested, 14% active;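 active = membrane potential signal drops by more than 5 SD from the mean control signal, in both duplicate plates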;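 note: plate controls were acetylcholine ECmax control wells for no effect and buffer only wells for full effect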
TRPC4/MOR mod = mouse TRPC4 off-target activity of TRPC6 modulators; 2,400 tested, 69% active; shares compounds with TRPC6 inh; HEK293 TRPC4/mu-opioid, membrane potential fluorescence; percent change from control (negative = decrease, positive = increase), % at 10 µM;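 active = membrane potential signal moved up or down beyond 5 SD of buffer control wells, in both duplicate plates, actives on both sides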;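 note: plate controls were assay buffer wells for no effect and DAMGO maximal-effect wells for full effect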
TRPC4 ctr inh 2 = mouse TRPC4 off-target activity of TRPC6 modulators, second screen; shares compounds with TRPC6 inh; HEK293 TRPC4/mu-opioid, membrane potential dye fluorescence; stimulated with maximal-effect DAMGO; inhibition, % at 10 µM; 2,400 tested, 55% active; AID 488928;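 active = drop in membrane potential signal beyond 5 SD of the control wells in both duplicate plates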;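 note: TRPC4 counter screen for TRPC6 hits run under conditions tuned for TRPC6 not TRPC4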
TRPC6 inh conf = confirmation of mouse TRPC6 inhibitors | 3,300 tested, 43% active | AID 488960 | HEK293-TRPC6, membrane potential dye, ACh-evoked depolarization | inhibition, % at 10 µM | shares compounds with TRPC6 inh;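 active = fluorescence ratio falls more than 5 SD below the full-stimulation control mean, in both duplicate runs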;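 note: integrated fluorescence ratio of peak minus minimum over baseline after agonist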
TRPC6 act conf = mouse TRPC6 activator confirmation; shares compounds with TRPC6 inh; HEK293-TRPC6 membrane potential dye fluorescence, FDSS; activation, % at 10 µM; 2,800 tested, 11% active; AID 488961;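 active = ratio signal rise beyond 5 SD above unstimulated control wells' mean, seen in both duplicate runs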;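 note: plate controls were buffer EC0 wells for no effect and acetylcholine ECmax response for full effect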
Active calls of the source: *; i = inactive; x = not tested or not shown; + = active, no number. A selection: hits, their analogues and other compounds. The true share with any hit is near 2.5%.

SMILES	TRPC6 activator	DSG3 Ab inh	TRPC4 agonist	TRPC4 PAM	TRPC6 inh	TRPC4 block	HEK293 MPD ctr-2	HEK293 MPD ctr 2-2	TRPC4/MOR mod	TRPC4 ctr inh 2	TRPC6 inh conf	TRPC6 act conf	others
CN(CCOc1ccc(Br)cc1)C(=O)CNC(=O)c1ccc2ccccc2c1	i	106	i	i	i	i	x	x	x	x	x	x
Cc1nc2ccc(NC(=O)c3ccc(Cl)c(S(=O)(=O)N(C)c4ccccc4)c3)cc2s1	i	83	i	i	-5.1*	i	i	i	-26%*	i	i	i
COc1ccc(S(=O)(=O)CCC(=O)NC2CCCCC2)cc1	i	x	i	i	-8.1*	i	x	x	x	x	i	i	TRPC4 sel inh 2=i;TRPC4 spec=i;HEK293 MPD ctr 2-1=i;HEK293 MPD ctr-1=i
COc1cccc(NC(=O)c2cccc(Cl)c2)c1	x	102	x	x	x	x	x	x	x	x	x	x
NC(=O)c1c(NC(=O)c2ccc(S(=O)(=O)N3CCOCC3)cc2)sc2c1CCCCC2	i	96	i	i	i	i	x	x	x	x	x	x
O=C(NC1CC1)c1c[nH]c2ccc(S(=O)(=O)Nc3cccc(C(F)(F)F)c3)cc2c1=O	i	110	i	i	-5.2*	i	i	i	i	i	i	x
CSc1ccc(C2Nc3cccc4cccc(c34)N2)cc1	i	101	i	i	-7*	i	x	x	x	x	i	i	TRPC4 sel inh 2=i;TRPC4 spec=-11%*;HEK293 MPD ctr 2-1=i;HEK293 MPD ctr-1=-138%*
C[C@@H]1CN([C@@H](C)CO)S(=O)(=O)c2ccc(Br)cc2O[C@@H]1CN(C)C(=O)C1CC1	x	84*	x	x	x	x	x	x	x	x	x	x
CSCCC(NS(=O)(=O)c1ccc(Cl)cc1)C(=O)O (configuration not stated)	i	108	i	i	i	i	x	x	x	x	x	x
Cc1ccc2cc(C=C(C#N)C#N)c(N3CCCCC3)nc2c1	i	100	i	i	-7.1*	i	x	x	x	x	i	i	TRPC4 sel inh 2=i;TRPC4 spec=i;HEK293 MPD ctr 2-1=i;HEK293 MPD ctr-1=i
CN1CCc2c(sc(NC(=O)c3ccc(S(=O)(=O)N4CCc5ccccc54)cc3)c2C(N)=O)C1	i	x	i	i	i	i	x	x	x	x	x	x
Cc1c(CN(C)C)c2c(n1C)C(=O)c1ccc(Br)cc1-2	i	98	i	i	-11*	i	-178%*	67%*	-32%*	59%*	66%*	i
CC(=O)N(Cc1ccc(F)cc1)C1=C(NCCc2ccccc2)C(=O)c2ccccc2C1=O	i	112	i	i	-11*	i	x	x	x	x	i	i	TRPC4 sel inh 2=i;TRPC4 spec=-11%*;HEK293 MPD ctr 2-1=i;HEK293 MPD ctr-1=-182%*
Cn1nc(C(=O)Nc2ccccc2N2CCCC2)c2ccccc2c1=O	i	111	i	i	i	i	x	x	x	x	x	x
c1cncc(CNc2ncnc3sccc23)c1	28*	98	44*	i	i	i	i	i	i	i	i	i
O=C(OCc1ccc([N+](=O)[O-])cc1)c1cc(=O)c2ccccc2o1	i	x	i	i	i	i	x	x	x	x	x	x
COCCCn1c(=O)c2sccc2n(Cc2ccc(C)cc2)c1=O	i	95	i	i	i	i	x	x	x	x	x	x
CCOc1c2ccoc2nc2c(OC)c(OC)ccc12	i	106	i	i	-5.4*	i	i	i	i	i	i	x
CN1CCc2c(sc(NC(=O)c3ccc(S(=O)(=O)N4CCOCC4)cc3)c2C(N)=O)C1	i	107	i	i	-7.6*	i	-258%*	i	-51%*	35%*	i	i
CCN(CC)CC(=O)Nc1c2c(nc3ccccc13)N(C)CC2	i	107	i	i	-7.5*	i	-213%*	i	-30%*	54%*	48%*	i
COCCCNC(=S)Nc1ccc2nc(N3CCOCC3)cc(C)c2c1	i	113	i	i	i	i	x	x	x	x	x	x
O=C(CCc1nc2ccccc2c(=O)[nH]1)N1CCN(C/C=C/c2ccccc2)CC1	i	102	i	i	i	i	x	x	x	x	x	x
Cc1cccn2cc(-c3c[nH]c4ccccc34)nc12	i	100	i	i	-6.7*	-6*	-113%*	i	-28%*	70%*	68%*	i
CCCCn1c(=N)n(CC(=O)c2ccc(Br)s2)c2ccccc21	i	95	i	i	i	i	x	x	x	x	x	x
COc1ccc(S(=O)(=O)/N=C2\C=C(Nc3ccc(O)cc3)C(=O)c3ccccc32)cc1	i	95	i	i	i	i	x	x	x	x	x	x
CN1CCN(CC(O)Cn2c3ccccc3c3ccccc32)CC1 (configuration not stated)	i	101	i	i	i	i	x	x	x	x	x	x
Cc1cc(C(=O)N/N=C/c2c(C)[nH]n(-c3ccccc3)c2=O)n[nH]1	i	110	i	i	-7.9*	i	x	x	x	x	i	i	TRPC4 sel inh 2=i;TRPC4 spec=-23%*;HEK293 MPD ctr 2-1=i;HEK293 MPD ctr-1=-328%*
N#Cc1ccc2[nH]c(CO)c(-c3ccccc3)c2c1	i	100	i	i	-5.4*	i	-84%*	i	-27%*	45%*	i	i
